Measured values reported in ChEMBL document CHEMBL5150051, “Identification and Characterization of a Novel Indoleamine 2,3-Dioxygenase 1 Protein Degrader for Glioblastoma” (J Med Chem, 2022).
The source made the active and inactive calls. No cut-off for these calls is given here.

Columns and labels:
[1] = biological target: T1, Protein cereblon/Indoleamine 2,3-dioxygenase 1 (Homo sapiens, UniProt P14902+Q96SW2); assay: Binding affinity to CRBN /IDO1 (unknown origin) assessed as ternary complex stability by measuring half-life by bio-layer interferometry assay; format: protein assay
Summary of the method: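 For the ternary complex, compound was preincubated with a 25-fold molar excess of CRBN, and binding of this binary complex to IDO1 was followed in real time.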
Target sequence in this assay (P14902 whole entry, looked up): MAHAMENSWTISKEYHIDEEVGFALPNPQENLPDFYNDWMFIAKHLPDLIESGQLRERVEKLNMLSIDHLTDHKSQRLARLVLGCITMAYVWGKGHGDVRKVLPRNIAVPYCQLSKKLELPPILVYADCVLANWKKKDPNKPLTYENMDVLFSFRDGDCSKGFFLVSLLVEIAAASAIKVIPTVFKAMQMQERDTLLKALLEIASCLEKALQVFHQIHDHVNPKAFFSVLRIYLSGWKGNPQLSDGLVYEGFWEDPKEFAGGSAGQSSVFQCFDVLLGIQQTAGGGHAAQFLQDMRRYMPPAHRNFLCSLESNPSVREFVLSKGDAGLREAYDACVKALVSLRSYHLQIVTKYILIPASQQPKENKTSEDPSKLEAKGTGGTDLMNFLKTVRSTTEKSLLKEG
Target sequence in this assay (Q96SW2 whole entry, looked up): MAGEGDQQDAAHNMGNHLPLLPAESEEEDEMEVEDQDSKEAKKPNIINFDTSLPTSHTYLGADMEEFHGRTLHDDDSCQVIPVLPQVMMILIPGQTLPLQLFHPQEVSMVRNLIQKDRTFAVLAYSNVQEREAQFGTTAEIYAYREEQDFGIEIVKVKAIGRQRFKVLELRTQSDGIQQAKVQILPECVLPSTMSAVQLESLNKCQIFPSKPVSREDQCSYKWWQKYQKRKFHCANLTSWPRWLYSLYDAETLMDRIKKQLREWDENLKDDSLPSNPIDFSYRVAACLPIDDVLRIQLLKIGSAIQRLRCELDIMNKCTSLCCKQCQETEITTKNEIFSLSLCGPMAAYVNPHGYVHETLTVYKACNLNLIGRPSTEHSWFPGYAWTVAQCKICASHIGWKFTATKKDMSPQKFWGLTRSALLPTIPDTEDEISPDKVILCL

[2] = biological target: T1, Protein cereblon/Indoleamine 2,3-dioxygenase 1; assay: Protac activity at IDO1/CRBN in IFNgamma-stimulated human U87 cells assessed as IDO1 degradation measured after 24 hrs by Western blotting analysis; format: cell-based
Summary of the method: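 U87 cells given human IFNγ 50 ng/mL for 24 h to induce IDO1, then PROTAC over a dose range starting at 0.01 μM and rising to 30 μM for 24 h. Western blot read-out. IDO1 band densitometry normalized to untreated samples and fitted to give DC50, the concentration giving 50% IDO1 degradation. n = 3 independent experiments, mean ± SEM.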
Target sequence in this assay (P14902 whole entry): as the sequence (P14902 whole entry, looked up) above
Target sequence in this assay (Q96SW2 whole entry): as the sequence (Q96SW2 whole entry, looked up) above

[3] = biological target: T1, Protein cereblon/Indoleamine 2,3-dioxygenase 1; assay: Protac activity at IDO1/CRBN in IFNgamma-stimulated human GBM43 cells assessed as IDO1 degradation measured after 24 hrs by Western blotting analysis; format: cell-based, GBM43 cell
Summary of the method: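 GBM43 cells stimulated with 50 ng/mL human IFNγ for 24 h, then treated across 0.01 to 30 μM for 24 h. IDO1 was quantified by western blot densitometry as percent of IFNγ-induced untreated level. DC50 came from the dose-response curve; n = 3 independent experiments, mean ± SEM.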

[4] = biological target: T1, Protein cereblon/Indoleamine 2,3-dioxygenase 1; assay: Protac activity at IDO1/CRBN in IFNgamma-stimulated human PANC-1 cells assessed as IDO1 degradation by measuring decrease in intracellular protein level measured after 24 hrs by Western blotting analysis; format: cell-based; conditions: dose 1-10 µM, DDE = dose-dependent effect
Target sequence in this assay (P14902 whole entry, looked up): as the sequence (P14902 whole entry, looked up) above
Target sequence in this assay (Q96SW2 whole entry, looked up): as the sequence (Q96SW2 whole entry, looked up) above

Ido1/Crbn (Mus musculus) [5] = biological target: T2, Ido1/Crbn (Mus musculus) (UniProt P28776+Q8C7D2); assay: Protac activity at IDO1/CRBN in IFNgamma-stimulated mouse GL261 cells assessed as IDO1 degradation by measuring decrease in intracellular protein level measured after 24 hrs by Western blotting analysis; format: cell-based; conditions: dose 1-10 µM, DDE = dose-dependent effect
[6] = biological target: T1, Protein cereblon/Indoleamine 2,3-dioxygenase 1; assay: Protac activity at IDO1/CRBN in IFNgamma-stimulated human KNS-42 cells assessed as IDO1 degradation measured after 24 hrs by Western blotting analysis; format: cell-based; conditions: dose 0.1-10 µM, DDE = dose-dependent effect
Target sequence in this assay (P14902 whole entry, looked up): as the sequence (P14902 whole entry, looked up) above
Target sequence in this assay (Q96SW2 whole entry, looked up): as the sequence (Q96SW2 whole entry, looked up) above

[7] = biological target: T1, Protein cereblon/Indoleamine 2,3-dioxygenase 1; assay: Protac activity at CRBN/IDO1-FLAG expressed in human U87 cells assessed as IDO1 degradation measured at 1 to 10 uM after 24 hrs by Western blotting analysis; format: cell-based; conditions: dose 1-10 µM
Target sequence in this assay (P14902 whole entry, looked up): as the sequence (P14902 whole entry, looked up) above
Target sequence in this assay (Q96SW2 whole entry, looked up): as the sequence (Q96SW2 whole entry, looked up) above

[8] = biological target: T1, Protein cereblon/Indoleamine 2,3-dioxygenase 1; assay: Protac activity at CRBN/IDO1-FLAG expressed in human U87 cells assessed as IDO1 degradation in intracellular nuclear compartment measured at 1 to 10 uM after 24 hrs by Western blotting analysis; format: subcellular; conditions: Nucleus, dose 1-10 µM
Target sequence in this assay (P14902 whole entry, looked up): as the sequence (P14902 whole entry, looked up) above
Target sequence in this assay (Q96SW2 whole entry, looked up): as the sequence (Q96SW2 whole entry, looked up) above

[9] = biological target: T1, Protein cereblon/Indoleamine 2,3-dioxygenase 1; assay: Protac activity at CRBN/IDO1-HA expressed in human U87 cells assessed as IDO1 degradation in intracellular cytoplasmic compartment measured at 1 to 10 uM after 24 hrs by Western blotting analysis; format: subcellular; conditions: Cytoplasm, dose 1-10 µM
Target sequence in this assay (P14902 whole entry, looked up): as the sequence (P14902 whole entry, looked up) above
Target sequence in this assay (Q96SW2 whole entry, looked up): as the sequence (Q96SW2 whole entry, looked up) above

[10] = biological target: T1, Protein cereblon/Indoleamine 2,3-dioxygenase 1; assay: Protac activity at CRBN/IDO1-HA expressed in human U87 cells assessed as IDO1 degradation in intracellular nuclear compartment measured at 1 to 10 uM after 24 hrs by Western blotting analysis; format: subcellular; conditions: Nucleus, dose 1-10 µM
[11] = biological target: T1, Protein cereblon/Indoleamine 2,3-dioxygenase 1; assay: Protac activity at CRBN/IDO1 in enzyme-null cDNA transfected in human U87 cells assessed as IDO1 degradation by measuring decrease in protein level measured at 0.1 to 10 uM after 24 hrs by Western blotting analysis; format: cell-based; conditions: dose 0.1-10 µM
[12] = biological target: T1, Protein cereblon/Indoleamine 2,3-dioxygenase 1; assay: Protac activity at IDO1/CRBN in human U87 cells assessed as IDO1 degradation at 10 uM measured after compound washout by Western blotting analysis relative to control; format: cell-based
Summary of the method: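 U87 cells exposed to PROTAC for 24 h, after which compound was fully withdrawn from the medium and culture continued without it for up to 48 h. IDO1 levels then assessed by western blot.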

[13] = biological target: T1, Protein cereblon/Indoleamine 2,3-dioxygenase 1; assay: Protac activity at CRBN/IDO1-FLAG expressed in human U87 cells assessed as IDO1 degradation at 10 uM measured in presence of IDO1 inhibitor BGB-7204 by immunoprecipitated ubiquitination assay; format: cell-based
[14] = biological target: T1, Protein cereblon/Indoleamine 2,3-dioxygenase 1; assay: Protac activity at CRBN/IDO1 in IFNgamma-stimulated human CD18 cells assessed as decrease in kynurenine level at 10 uM measured after 24 hrs by Ehrlich's test; format: cell-based; conditions: CD18 cell
[15] = biological target: T1, Protein cereblon/Indoleamine 2,3-dioxygenase 1; assay: Protac activity at CRBN/IDO1 non-enzyme mediated NF-kappaB signal in IFNgamma-stimulated human U87 cells assessed as decrease in p65 phosphorylation at 0.1 to 10 uM measured after 24 hrs Western blotting assay; format: cell-based; conditions: dose 0.1-10 µM
Summary of the method: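 IFNγ-stimulated cells were induced for 24 h, then treated at several concentrations for 24 h. Lysates were western blotted for IDO1, phospho-p65, total p65 and GAPDH.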

[16] = Toxicity in C57BL/6 mouse assessed as body weight change at 10 to 100 mg/kg, ip treated 5 days/week for 3 weeks; format: organism-based; conditions: in vivo, 504 h, dose 10-100 mg/kg
Summary of the method: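 Male C57BL/6 mice dosed ip with vehicle or compound at 10, 25, 50 or 100 mg/kg, 5 days/week for 3 weeks. Body weight recorded every 2–3 days. n = 3 mice/dose, mean ± SEM.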

[17] = Drug uptake in C57BL/6 mouse intestine at 100 mg/kg, ip treated 5 days/week for 3 weeks by LC/MS/MS analysis; format: ADME, organism-based; conditions: in vivo, 504 h
[18] = Drug uptake in C57BL/6 mouse pancreas at 100 mg/kg, ip treated 5 days/week for 3 weeks by LC/MS/MS analysis; format: ADME, organism-based; conditions: in vivo, 504 h
[19] = Half life in C57BL/6 mouse plasma at 25 mg/kg, ip; format: ADME, organism-based
[20] = Half life in C57BL/6 mouse brain at 25 mg/kg, ip; format: ADME, organism-based
[21] = Drug uptake in C57BL/6 mouse brain at 25 mg/kg, ip measured after 6 hrs by equilibrium dialysis; format: ADME, organism-based; conditions: in vivo
Summary of the method: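 C57BL/6 mice received a single 25 mg/kg ip dose. Serum and brain were sampled at 0 to 24 h and the drug was quantified by mass spectrometry (n = 3 mice/dose). Binding to mouse brain homogenate was measured by 6 h equilibrium dialysis.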

Ido1/Crbn (Mus musculus) [22] = biological target: T2, Ido1/Crbn (Mus musculus); assay: Protac activity at CRBN/IDO1 non-enzyme mediated p65 phosphorylation in mouse GL261 cells expressing IDO1 cDNA measured at 0.1 to 10 uM after 24 hrs by Western blotting analysis; conditions: dose 0.1-10 µM
Mus musculus = assay: In vivo Protac activity at IDO1/CRBN in luciferase-modified GL261 cells engrafted mouse cancer model assessed as increase in survival time measured at 25 mg/kg, ip treated 14 days post tumor implantation; conditions: time 14 day
[23] = biological target: T1, Protein cereblon/Indoleamine 2,3-dioxygenase 1; assay: Protac activity at CRBN/IDO1 in 50 ng/mL IFNgamma-stimulated human U87 cells assessed as IDO1 degradation by measuring decrease in protein level measured at 0.1 to 10 uM after 24 hrs by Western blotting analysis; conditions: dose 0.1-10 µM

T2 sequence (P28776 whole entry, looked up): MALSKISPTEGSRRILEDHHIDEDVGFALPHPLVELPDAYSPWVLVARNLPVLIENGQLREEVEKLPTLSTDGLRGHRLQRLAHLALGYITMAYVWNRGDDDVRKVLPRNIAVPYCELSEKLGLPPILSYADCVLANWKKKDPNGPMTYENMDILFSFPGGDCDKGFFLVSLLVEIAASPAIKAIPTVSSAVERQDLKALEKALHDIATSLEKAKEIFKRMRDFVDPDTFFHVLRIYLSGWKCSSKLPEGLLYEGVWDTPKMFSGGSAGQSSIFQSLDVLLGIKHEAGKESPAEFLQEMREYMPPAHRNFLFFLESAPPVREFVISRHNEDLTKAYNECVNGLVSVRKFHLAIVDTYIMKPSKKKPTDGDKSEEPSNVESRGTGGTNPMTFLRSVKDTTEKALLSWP
T2 sequence (Q8C7D2 whole entry, looked up): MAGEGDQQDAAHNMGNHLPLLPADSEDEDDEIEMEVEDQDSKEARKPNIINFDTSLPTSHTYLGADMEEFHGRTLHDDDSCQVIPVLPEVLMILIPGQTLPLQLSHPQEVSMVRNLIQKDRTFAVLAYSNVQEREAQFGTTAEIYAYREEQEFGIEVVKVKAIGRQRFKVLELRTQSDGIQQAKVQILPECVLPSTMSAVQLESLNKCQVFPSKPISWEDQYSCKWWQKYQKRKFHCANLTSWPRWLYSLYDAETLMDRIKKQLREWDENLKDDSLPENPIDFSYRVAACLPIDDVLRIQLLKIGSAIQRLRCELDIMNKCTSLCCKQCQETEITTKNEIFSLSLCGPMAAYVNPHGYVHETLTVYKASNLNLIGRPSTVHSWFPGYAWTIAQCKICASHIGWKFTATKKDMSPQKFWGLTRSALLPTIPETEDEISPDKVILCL

C[C@@H](C(=O)Nc1ccc(OC2CCN(C(=O)CCOCCOCCNc3cccc4c3C(=O)N(C3CCC(=O)NC3=O)C4=O)CC2)cc1)[C@H]1CC[C@@H](c2ccnc3ccc(F)cc32)CC1 (stereo not given in full)
T1/2 [1]: 7.7 min | EC50 [2]: 329 nM | EC50 [3]: 544 nM | Activity ([3]; GBM43 cell, dose 1-10 µM, DDE = dose-dependent effect): Dde | Activity [4]: Dde | Activity (Ido1/Crbn (Mus musculus) [5]): Dde | Activity [6]: Dde | Activity [7]: Active | Activity [8]: Active | Activity [9]: Active | Activity [10]: Active | Activity [11]: Active | Activity [12]: Active | Activity [13]: Active | inhibition [14]: Active | Activity [15]: Active | Activity [16]: Non-Toxic | Drug uptake [17]: Active | Drug uptake [18]: Active | half-life [19]: 2.5 h | half-life [20]: 8.3 h | Drug uptake [21]: 99.8% | inhibition (Ido1/Crbn (Mus musculus) [22]): Active | Time (Mus musculus): 45 days | Activity [23]: Active
